Test results published in ChEMBL document CHEMBL1130123, “Optimization of 3-(1H-indazol-3-ylmethyl)-1,5-benzodiazepines as potent, orally active CCK-A agonists” (J Med Chem, 1997).

Assays:
[1] = biological target: T1, Gastrin/cholecystokinin type B receptor (Homo sapiens, UniProt P32239); test: In vitro for binding affinity against human cholecystokinin type B receptor.
T1 sequence (P32239 whole entry): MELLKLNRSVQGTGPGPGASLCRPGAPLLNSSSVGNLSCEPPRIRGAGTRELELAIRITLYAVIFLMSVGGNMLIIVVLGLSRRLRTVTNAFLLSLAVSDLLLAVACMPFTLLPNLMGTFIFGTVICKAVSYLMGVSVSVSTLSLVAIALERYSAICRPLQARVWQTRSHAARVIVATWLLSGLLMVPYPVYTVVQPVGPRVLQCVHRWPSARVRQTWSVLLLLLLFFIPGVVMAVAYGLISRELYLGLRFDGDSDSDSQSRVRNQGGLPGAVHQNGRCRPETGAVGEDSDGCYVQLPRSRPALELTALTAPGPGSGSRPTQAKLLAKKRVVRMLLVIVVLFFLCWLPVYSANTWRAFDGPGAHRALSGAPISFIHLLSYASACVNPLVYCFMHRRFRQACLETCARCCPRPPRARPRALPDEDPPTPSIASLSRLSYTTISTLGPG

[2] = organism: Cavia porcellus; test: In vitro functional efficacy relative to CCK-8 in inducing contraction of the isolated guinea pig gallbladder (GPGB) at a 1 uM concentration.
How it was run: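 Isolated guinea pig gallbladder, ligand 1 μM, 30 min at 37 °C; maximal contraction expressed relative to CCK-8 (1 μM) = 100%; values ± 5%.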

[3] = organism: Cavia porcellus; test: In vitro functional agonist activity in the isolated guinea pig gall bladder, concentration at which 50% of the maximal contraction observed was reported.; details: read-out: ED50 (the source's name)
[4] = biological target: T2, Cholecystokinin receptor type A (Homo sapiens, UniProt P32238); test: In vitro for binding affinity against human cholecystokinin type A receptor.
T2 sequence (P32238 whole entry): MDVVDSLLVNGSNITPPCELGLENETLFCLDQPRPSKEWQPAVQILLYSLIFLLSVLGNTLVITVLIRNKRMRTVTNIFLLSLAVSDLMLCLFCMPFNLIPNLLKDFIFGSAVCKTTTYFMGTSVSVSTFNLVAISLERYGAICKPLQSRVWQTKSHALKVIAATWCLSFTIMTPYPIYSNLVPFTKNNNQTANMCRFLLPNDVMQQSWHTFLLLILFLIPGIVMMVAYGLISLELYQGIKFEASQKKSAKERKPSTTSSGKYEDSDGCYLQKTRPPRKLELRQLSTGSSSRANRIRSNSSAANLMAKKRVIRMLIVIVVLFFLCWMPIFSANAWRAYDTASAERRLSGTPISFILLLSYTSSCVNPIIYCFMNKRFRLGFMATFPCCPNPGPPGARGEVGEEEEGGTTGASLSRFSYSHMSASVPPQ

[5] = Oral bioavailability in Long-Evans rats at an intraduodenal dose of 6.6 mg/kg; type: ADME, organism-based; details: rat, in vivo, other: intraduodenal
[6] = system: Rattus norvegicus; test: Anorectic potency in rat was tested and intraperitoneal dose that produces a half maximal response (in vivo); type: functional; details: ip
[7] = Maximum concentration at an peroral dose of 6.2 mg/kg in rat; type: ADME, organism-based; set-up: dose 6.2 mg/kg, route oral; details: in vivo, po
[8] = Half life period at an intravenous dose of 6.3 mg/kg in rat; type: ADME, organism-based; set-up: dose 6.3 mg/kg, route intravenous; details: in vivo
[9] = system: Mus musculus; test: Maximal response at 1 nmol/kg intraperitoneal dose; type: functional
[10] = system: Mus musculus; test: maximal response at 1 nmol/kg peroral dose; type: functional
[11] = Volume of distribution at steady state at an intravenous dose of 6.3 mg/kg in rat; type: ADME, organism-based; set-up: dose 6.3 mg/kg, route intravenous; details: in vivo, read-out: Vss
[12] = system: Mus musculus; test: Peroral dose that produces a half maximal response in mouse gall bladder emptying assay (in vivo); type: functional; details: po
[13] = Total body clearance at an intravenous dose of 6.3 mg/kg in rat; type: ADME, organism-based; set-up: dose 6.3 mg/kg, route intravenous; details: in vivo
[14] = Oral bioavailability in Long-Evans rats at an intravenous dose of 6.3 mg/kg; Not active; type: ADME, organism-based; details: rat, in vivo
[15] = Maximum concentration at an intraduodenal dose of 6.6 mg/kg in rat; type: ADME, organism-based; set-up: dose 6.6 mg/kg, route intraduodenal; details: in vivo
[16] = system: Rattus norvegicus; test: Maximal response at 0.5 umol/kg intraperitoneal dose; type: functional
[17] = system: Mus musculus; test: Intraperitoneal dose that produces a half maximal response in mouse gall bladder emptying assay (in vivo); type: functional; details: ip
[18] = Maximum concentration at an intravenous dose of 6.3 mg/kg; type: ADME, organism-based; set-up: dose 6.3 mg/kg, route intravenous; details: rat, in vivo
[19] = Oral bioavailability in Long-Evans rats at an peroral dose of 6.2 mg/kg; type: ADME, organism-based; details: rat, in vivo
[20] = system: Mus musculus; test: Maximal response at 1 nmol/kg peroral dose; type: functional

## COc1ccc(N(C(=O)CN2C(=O)C(Cc3[nH]nc4c3CCCC4)C(=O)N(c3ccccc3)c3ccccc32)C(C)C)cc1 (configuration not stated)
[1]
  IC50: 2950 nM
[2]
  Max: 80%
[3]
  EC50: 300 nM
[4]
  IC50: 129 nM

## COc1ccc(N(C(=O)CN2C(=O)C(Cc3cc(-c4ccccc4)[nH]n3)C(=O)N(c3ccccc3)c3ccccc32)C(C)C)cc1 (configuration not stated)
[2]
  Max: 20%

## COc1ccc(N(C(=O)CN2C(=O)C(Cc3n[nH]c4cc(F)ccc34)C(=O)N(c3ccccc3)c3ccccc32)C(C)C)cc1 (configuration not stated)
[1]
  IC50: 589 nM
[2]
  Max: 100%
[3]
  EC50: 40 nM
[4]
  IC50: 29.5 nM

## COc1ccc(N(C(=O)CN2C(=O)C(Cc3n[nH]c4ccccc34)C(=O)N(c3ccccc3)c3ccccc32)C(C)C)cc1 (configuration not stated)
[5]
  bioavailability: 16%
[6]
  ED50: 0.05 µmol/kg
[7]
  Cmax: 20 ng/mL
[8]
  half-life: 2.1 h
[9]
  Max: 97%
[10]
  Max: 89%
[11]
  Vd: 5.17 L/kg
[12]
  ED50: 0.01 µmol/kg
[13]
  clearance: 38 mL/min/kg
[14]
  F: Not Active
[15]
  Cmax: 193 ng/mL
[16]
  Max: 98%
[17]
  ED50: 0.0002 µmol/kg
[18]
  Cmax: 2100 ng/mL
[19]
  bioavailability: 8%

## COc1ccc(N(C(=O)CN2C(=O)C(Cc3coc4ccccc34)C(=O)N(c3ccccc3)c3ccccc32)C(C)C)cc1 (configuration not stated)
[2]
  Max: 40%

## CC(C)(C)N(C(=O)CN1C(=O)C(Cc2n[nH]c3ccccc23)C(=O)N(c2ccccc2)c2ccccc21)c1ccccc1 (configuration not stated)
[2]
  Max: 90%
[3]
  EC50: 110 nM
[4]
  IC50: 891 nM

## COc1ccc(N(C(=O)CN2C(=O)C(Cc3c[nH]c4ccccc34)(OC)C(=O)N(c3ccccc3)c3ccccc32)C(C)C)cc1 (configuration not stated)
[1]
  IC50: 29500 nM
[20]
  Max: 54%
[9]
  Max: 84%
[2]
  Max: 60%
[3]
  EC50: 150 nM
[4]
  IC50: 13.8 nM

## COc1ccc(N(C(=O)CN2C(=O)C(Cc3c[nH]c4ccccc34)C(=O)N(c3ccccc3)c3ccccc32)C(C)C)cc1 (configuration not stated)
[20]
  Max: 74%
[9]
  Max: 90%
[12]
  ED50: 0.1 µmol/kg
[17]
  ED50: 0.0038 µmol/kg

## COc1ccc(N(C(=O)CN2C(=O)C(C)(Cc3cn(C)c4ccccc34)C(=O)N(c3ccccc3)c3ccccc32)C(C)C)cc1 (configuration not stated)
[2]
  Max: 40%
[4]
  IC50: 17.8 nM

## COc1ccc(N(C(=O)CN2C(=O)C(Cc3csc4ccccc34)C(=O)N(c3ccccc3)c3ccccc32)C(C)C)cc1 (configuration not stated)
[2]
  Max: 50%

## O=C1C(Cc2n[nH]c3ccccc23)C(=O)N(c2ccccc2)c2ccccc2N1CC(=O)N(c1ccccc1)C1CC1 (configuration not stated)
[1]
  IC50: 25.1 nM
[2]
  Max: 70%
[3]
  EC50: 20 nM
[4]
  IC50: 525 nM

## CSCC[C@H](NC(=O)[C@H](Cc1ccc(OS(=O)(=O)O)cc1)NC(=O)[C@@H](N)CC(=O)O)C(=O)NCC(=O)N[C@@H](Cc1c[nH]c2ccccc12)C(=O)N[C@@H](CCSC)C(=O)N[C@@H](CC(=O)O)C(=O)N[C@@H](Cc1ccccc1)C(N)=O [SINCALIDE]
[6]
  ED50: 0.03 µmol/kg
[9]
  Max: 95%
[16]
  Max: 95%

## COc1ccc(N(C(=O)CN2C(=O)C(Cc3n[nH]c4ccc(F)cc34)C(=O)N(c3ccccc3)c3ccccc32)C(C)C)cc1 (configuration not stated)
[1]
  IC50: 2510 nM
[2]
  Max: 90%
[3]
  EC50: 40 nM
[4]
  IC50: 42.7 nM

## COc1ccc(N(C(=O)CN2C(=O)C(Cc3n[nH]c4cccc(F)c34)C(=O)N(c3ccccc3)c3ccccc32)C(C)C)cc1 (configuration not stated)
[1]
  IC50: 1700 nM
[2]
  Max: 100%
[3]
  EC50: 70 nM
[4]
  IC50: 17.4 nM

## COc1ccc(N(C(=O)CN2C(=O)C(Cc3n[nH]c4cccnc34)C(=O)N(c3ccccc3)c3ccccc32)C(C)C)cc1 (configuration not stated)
[2]
  Max: 40%
